Laboratory results from ChEMBL document CHEMBL1157464, “1-[(3-Aryloxy-3-aryl)propyl]-1H-imidazoles, new imidazoles with potent activity against Candida albicans and dermatophytes. Synthesis, structure-activity relationship, and molecular modeling studies” (J Med Chem, 2008).
In brackets after ≈: the same amount, converted by molar mass.

What was measured:
[1] = tested on: Candida parapsilosis; assay: Antifungal activity against Candida parapsilosis ATCC 22019 at 35 degC after 48 hrs by broth microdilution test; assay type: functional; details: for MFC: read-out: MFC
Summary of the method: (§1)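 Broth microdilution per NCCLS M27-A2. Stocks in 100% DMSO, diluted in RPMI 1640 with 0.165 M MOPS at pH 7.0; final range 0.25–128 µg/mL. Inoculum 1000–5000 cells/mL from SDA subcultures. […] C. parapsilosis ATCC22019 served as QC strain.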

[2] = tested on: Candida albicans; assay: Antifungal activity against Candida albicans ATCC 10261 at 35 degC after 48 hrs by broth microdilution test; assay type: functional; summary of the method: as §1
[3] = tested on: Candida albicans; assay: Antifungal activity against Candida albicans ATCC 10261 at 35 degC after 48 to 96 hrs by broth microdilution test; assay type: functional
Summary of the method: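 Minimal fungicidal concentration for Candida. […] MFC is the lowest concentration allowing fewer than two colonies (99% killing).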

[4] = tested on: Arthrodermataceae; assay: Antifungal activity against dermatophytes at 28 degC after 7 days by broth microdilution test; assay type: functional; details: 168 h
Summary of the method: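 Ten clinical isolates (two M. canis, five M. gypseum, three T. mentagrophytes) tested by NCCLS M38-A broth microdilution in MOPS-buffered RPMI 1640, pH 7.0, over 0.25–128 µg/mL. Conidial/hyphal suspension from PDA slants (28 °C, 7 days) adjusted to 65–70% transmittance at OD530, then diluted 1:50.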

[5] = tested on: Arthrodermataceae; assay: Antifungal activity against dermatophytes at 28 degC after 5 days by broth microdilution test; details: for MFC: Arthrodermataceae
[6] = tested on: Arthrodermataceae; assay: Antifungal activity against dermatophytes at 28 degC after 48 to 96 hrs by broth microdilution test
[7] = Lodderomyces parapsilosis, ATCC 22019, 48 h
[8] = Lodderomyces parapsilosis, ATCC 22019, 48 h, read-out: MIC
[9] = Candida albicans, ATCC 10261, 48 h, read-out: MIC
[10] = Candida albicans, ATCC 10261, 48 h, read-out: MIC50
[11] = Candida albicans, ATCC 10261, 48 h, read-out: MIC90
[12] = Candida albicans, ATCC 10261, read-out: MFC

Clc1ccc(OC(CCn2ccnc2)c2ccc(Cl)cc2Cl)c(Cl)c1 (centres undefined)
MFC [1, 7]: 64 µg/mL (≈ 154 µM)
MIC [1, 8]: 8 µg/mL (≈ 19.2 µM)
MIC [2, 9]: 51 µg/mL (≈ 123 µM)
MIC50 [2, 10]: 64 µg/mL (≈ 154 µM)
MIC90 [2, 11]: 64 µg/mL (≈ 154 µM)
MFC50 [3]: 64 µg/mL (≈ 154 µM)
MFC90 [3]: 64 µg/mL (≈ 154 µM)
MFC [3, 12]: 64 µg/mL (≈ 154 µM)

Cc1ccc(C(CCn2ccnc2)Oc2ccc(Cl)cc2C)cc1 (centres undefined)
MFC [1, 7]: 16 µg/mL (≈ 46.9 µM)
MIC [1, 8]: 4 µg/mL (≈ 11.7 µM)
MIC [2, 9]: 16 µg/mL (≈ 46.9 µM)
MIC50 [2, 10]: 16 µg/mL (≈ 46.9 µM)
MIC90 [2, 11]: 16 µg/mL (≈ 46.9 µM)
MFC50 [3]: 64 µg/mL (≈ 188 µM)
MFC90 [3]: 64 µg/mL (≈ 188 µM)
MFC [3, 12]: 58 µg/mL (≈ 170 µM)

Fc1ccc(C(CCn2ccnc2)Oc2ccccc2)cc1 (centres undefined)
MFC [1, 7]: 32 µg/mL (≈ 108 µM)
MIC [1, 8]: 8 µg/mL (≈ 27 µM)
MIC [2, 9]: 32.1 µg/mL (≈ 108 µM)
MIC50 [2, 10]: 32 µg/mL (≈ 108 µM)
MIC90 [2, 11]: 64 µg/mL (≈ 216 µM)
MFC50 [3]: 64 µg/mL (≈ 216 µM)
MFC90 [3]: 64 µg/mL (≈ 216 µM)
MFC [3, 12]: 57.6 µg/mL (≈ 194 µM)
MIC [4]: 16.1 µg/mL (≈ 54.3 µM)
MIC50 [4]: 16 µg/mL (≈ 54 µM)
MIC90 [4]: 16 µg/mL (≈ 54 µM)
MFC90 [5]: 32 µg/mL (≈ 108 µM)
MFC [5]: 28.5 µg/mL (≈ 96.2 µM)
MFC50 [6]: 32 µg/mL (≈ 108 µM)

Clc1ccc(C(CCn2cncn2)Oc2ccc(Cl)cc2Cl)cc1 (centres undefined)
MFC [1, 7]: 64 µg/mL (≈ 167 µM)
MIC [1, 8]: 32 µg/mL (≈ 83.6 µM)
MIC [2, 9]: > 128 µg/mL
MIC50 [2, 10]: > 128 µg/mL
MIC90 [2, 11]: > 128 µg/mL
MFC50 [3]: >128 µg/mL
MFC90 [3]: >128 µg/mL
MFC [3, 12]: > 128 µg/mL
MIC [4]: 10.4 µg/mL (≈ 27.2 µM)
MIC50 [4]: 8 µg/mL (≈ 20.9 µM)
MIC90 [4]: 16 µg/mL (≈ 41.8 µM)
MFC90 [5]: >128 µg/mL
MFC [5]: 138 µg/mL (≈ 360 µM)
MFC50 [6]: 32 µg/mL (≈ 83.6 µM)

Cc1ccc(OC(CCn2ccnc2)c2ccc(Cl)cc2)c(C)c1 (centres undefined)
MFC [1, 7]: 32 µg/mL (≈ 93.9 µM)
MIC [1, 8]: 8 µg/mL (≈ 23.5 µM)
MIC [2, 9]: 13.5 µg/mL (≈ 39.6 µM)
MIC50 [2, 10]: 16 µg/mL (≈ 46.9 µM)
MIC90 [2, 11]: 16 µg/mL (≈ 46.9 µM)
MFC50 [3]: 32 µg/mL (≈ 93.9 µM)
MFC90 [3]: 32 µg/mL (≈ 93.9 µM)
MFC [3, 12]: 28 µg/mL (≈ 82.1 µM)
MIC [4]: 32.5 µg/mL (≈ 95.3 µM)
MIC50 [4]: 32 µg/mL (≈ 93.9 µM)
MIC90 [4]: 32 µg/mL (≈ 93.9 µM)
MFC90 [5]: 64 µg/mL (≈ 188 µM)
MFC [5]: 58 µg/mL (≈ 170 µM)
MFC50 [6]: 64 µg/mL (≈ 188 µM)

Clc1ccc(C(OCCn2ccnc2)c2ccc(Cl)cc2Cl)cc1.O=[N+]([O-])O (centres undefined)
MFC [1, 7]: 32 µg/mL
MIC [1, 8]: 16 µg/mL
MIC [2, 9]: 34.4 µg/mL
MIC50 [2, 10]: 32 µg/mL
MIC90 [2, 11]: 64 µg/mL
MFC50 [3]: 128 µg/mL
MFC90 [3]: 256 µg/mL
MFC [3, 12]: 145 µg/mL

Cc1ccc(OC(CCCCn2ccnc2)c2ccc(Cl)cc2)cc1 (centres undefined)
MFC [1, 7]: 8 µg/mL (≈ 22.5 µM)
MIC [1, 8]: 8 µg/mL (≈ 22.5 µM)
MIC [2, 9]: 32 µg/mL (≈ 90.2 µM)
MIC50 [2, 10]: 32 µg/mL (≈ 90.2 µM)
MIC90 [2, 11]: 32 µg/mL (≈ 90.2 µM)
MFC50 [3]: 32 µg/mL (≈ 90.2 µM)
MFC90 [3]: 32 µg/mL (≈ 90.2 µM)
MFC [3, 12]: 32 µg/mL (≈ 90.2 µM)

Cc1ccc(C(CCn2cncn2)Oc2ccc(Cl)cc2Cl)cc1 (centres undefined)
MFC [1, 7]: 64 µg/mL (≈ 177 µM)
MIC [1, 8]: 32 µg/mL (≈ 88.3 µM)
MIC [2, 9]: > 128 µg/mL
MIC50 [2, 10]: > 128 µg/mL
MIC90 [2, 11]: > 128 µg/mL
MFC50 [3]: >128 µg/mL
MFC90 [3]: >128 µg/mL
MFC [3, 12]: > 128 µg/mL
MIC [4]: 17.6 µg/mL (≈ 48.6 µM)
MIC50 [4]: 16 µg/mL (≈ 44.2 µM)
MIC90 [4]: 32 µg/mL (≈ 88.3 µM)
MFC90 [5]: >128 µg/mL
MFC [5]: 122 µg/mL (≈ 336 µM)
MFC50 [6]: 32 µg/mL (≈ 88.3 µM)

Clc1ccc(C(CCn2ccnc2)OCc2ccc(Cl)cc2Cl)cc1 (centres undefined)
MFC [1, 7]: 32 µg/mL (≈ 80.9 µM)
MIC [1, 8]: 4 µg/mL (≈ 10.1 µM)
MIC [2, 9]: 60.2 µg/mL (≈ 152 µM)
MIC50 [2, 10]: 64 µg/mL (≈ 162 µM)
MIC90 [2, 11]: 64 µg/mL (≈ 162 µM)
MFC50 [3]: 64 µg/mL (≈ 162 µM)
MFC90 [3]: 64 µg/mL (≈ 162 µM)
MFC [3, 12]: 62 µg/mL (≈ 157 µM)
MIC [4]: 7 µg/mL (≈ 17.7 µM)
MIC50 [4]: 8 µg/mL (≈ 20.2 µM)
MIC90 [4]: 8 µg/mL (≈ 20.2 µM)
MFC90 [5]: 16 µg/mL (≈ 40.4 µM)
MFC [5]: 17.3 µg/mL (≈ 43.7 µM)
MFC50 [6]: 16 µg/mL (≈ 40.4 µM)

Cc1ccc(C(CCn2ccnc2)Oc2ccc(C(C)(C)C)cc2)cc1 (centres undefined)
MFC [1, 7]: 16 µg/mL (≈ 45.9 µM)
MIC [1, 8]: 8 µg/mL (≈ 23 µM)
MIC [2, 9]: 52.1 µg/mL (≈ 150 µM)
MIC50 [2, 10]: 64 µg/mL (≈ 184 µM)
MIC90 [2, 11]: 64 µg/mL (≈ 184 µM)
MFC50 [3]: 64 µg/mL (≈ 184 µM)
MFC90 [3]: 64 µg/mL (≈ 184 µM)
MFC [3, 12]: 58 µg/mL (≈ 166 µM)
MIC [4]: 11.2 µg/mL (≈ 32.1 µM)
MIC50 [4]: 8 µg/mL (≈ 23 µM)
MIC90 [4]: 16 µg/mL (≈ 45.9 µM)
MFC90 [5]: 16 µg/mL (≈ 45.9 µM)
MFC [5]: 14.4 µg/mL (≈ 41.3 µM)
MFC50 [6]: 16 µg/mL (≈ 45.9 µM)

Cc1ccc(C(CCn2ccnc2)Oc2ccc(C)cc2C)cc1 (centres undefined)
MFC [1, 7]: 32 µg/mL (≈ 99.9 µM)
MIC [1, 8]: 8 µg/mL (≈ 25 µM)
MIC [2, 9]: 46.5 µg/mL (≈ 145 µM)
MIC50 [2, 10]: 32 µg/mL (≈ 99.9 µM)
MIC90 [2, 11]: 64 µg/mL (≈ 200 µM)
MFC50 [3]: 64 µg/mL (≈ 200 µM)
MFC90 [3]: 64 µg/mL (≈ 200 µM)
MFC [3, 12]: 62 µg/mL (≈ 193 µM)

Cc1ccc(OC(CCn2ccnc2)c2ccccc2)cc1 (single isomer, unassigned; (-))
MIC [1]: 2 µg/mL (≈ 6.84 µM)
MIC [2]: 28.3 µg/mL (≈ 96.8 µM)
MIC50 [2]: 16 µg/mL (≈ 54.7 µM)
MIC90 [2]: 64 µg/mL (≈ 219 µM)
MFC [3]: 51.4 µg/mL (≈ 176 µM)
MFC50 [3]: 64 µg/mL (≈ 219 µM)
MFC90 [3]: 64 µg/mL (≈ 219 µM)

O=[N+]([O-])O.c1ccc(C(OCCn2ccnc2)c2ccccc2)cc1
MFC [1, 7]: 64 µg/mL
MIC [1, 8]: 32 µg/mL
MIC [2, 9]: 78.1 µg/mL
MIC50 [2, 10]: 64 µg/mL
MIC90 [2, 11]: 128 µg/mL
MFC50 [3]: 128 µg/mL
MFC90 [3]: >256 µg/mL
MFC [3, 12]: 230 µg/mL
